We go through 5 molecules from ChEMBL document CHEMBL3352478, “Novel benzopsoralen analogues: synthesis, biological activity and molecular docking studies” (2014).

Each structure is given as a SMILES string.

One test relates to MDA-MB-231. The test can be described thus: Antiproliferative activity against human MDA-MB-231 cells after 48 hrs by MTS assay. To be noted: MDA-MB-231, 48 h. Format: functional. The method in brief:
(§1)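 Cells were grown in DMEM with 1% penicillin/streptomycin and FBS (10% for MDA-MB-231, 15% for TCC-SUP). At 1×10^4 cells/mL, cells were exposed for 48 h to five compound concentrations freshly diluted from DMSO stocks (final DMSO <1%). MTS reagent was then added for 2 h at 37 °C, 5% CO2, and absorbance read at 490 nm. Viability was taken as % of control and GI50 read from dose-response curves; 3 independent cultures, 4 wells per concentration.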

Test [1] in a line: Antiproliferative activity against human TCCSUP cells after 48 hrs by MTS assay. Format: functional. The conditions noted are these: TCC-SUP. The method in brief: as §1
For orientation: Formazan colour is commonly taken as a measure of viable cells.

Turning to `CCOC(=O)/C=C/n1c2ccccc2c2cc(O)ccc21`, the 50% growth inhibitory concentration (GI50) (commonly the concentration at which growth is held to half of that of the control) in the test on MDA-MB-231 was determined as 198 nM; in test [1] it was 25 nM.
Consider `Cc1c(Cl)c(=O)oc2cc3[nH]c4ccccc4c3cc12`, for which the GI50 in the test on MDA-MB-231 was 421 nM; in test [1], 149 nM.
Take `Cc1c(Cl)c(=O)oc2c1ccc1c3ccccc3sc12`: the GI50 in the test with MDA-MB-231 was found to be 460 nM; in test [1] it was 311 nM.
The matching figures for `Cc1cc(=O)oc2c1ccc1c3ccccc3sc12`: 49 nM and 253 nM.
Take `Cc1c(Cl)c(=O)oc2cc3c(cc12)oc1ccccc13`: the GI50 with MDA-MB-231 is 82 nM; in test [1], 243 nM.
